Measurements published in article PMC4643417 (Leukemia & lymphoma, 2015).

Experiments:
[1] = in vivo
[2] = system: patients with previously untreated CLL; design: species or system human; details: in vivo
[3] = system: patients with previously untreated CLL; experiment: Phase 2 randomized three-arm trial: investigator-assessed best response; assay type: in vivo, human
How it was run: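 Open-label multicenter trial, randomized 1:1:1 and stratified by Binet stage and del(17p)/del(11q) (interphase FISH on marrow aspirates). Rituximab 375 mg/m2 week 1, then 500 mg/m2 weekly weeks 2–8, alone or with oral navitoclax (100 mg daily lead-in week, then 250 mg daily for 12 weeks). Investigator response by updated iwCLL at week 12, then every 12 weeks. ORR (CR+PR) with 95% CI; PFS by Kaplan–Meier.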

[4] = system: patients with CLL, BCL2 protein low or high subgroups; experiment: Association of baseline BCL2 protein expression; assay type: in vivo, human; details: arm A (n = 24) / arms B + C pooled (n = 31)
How it was run: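 Baseline bone marrow aspirates (optional consent), fresh: intracellular BCL2 staining by flow cytometry at a central lab within 72 h of collection, gated on CD19/CD5-positive CLL cells. Low/high subgroups split at median expression. Rituximab 375 mg/m2 week 1, then 500 mg/m2 weekly weeks 2–8, ± oral navitoclax (100 mg/day lead-in, then 250 mg/day). Odds ratios of objective response by logistic regression.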

[5] = Navitoclax plasma pharmacokinetics; assay type: in vivo, human; details: for AUC / Cmax / Tmax: human, plasma, po
[6] = system: patients with relapsed/refractory CLL; details: phase 1 study, single-agent navitoclax; cited from earlier work
[7] = system: BCLXL; details: statement in discussion; cited from earlier work
[8] = system: BCL2; details: statement in discussion; cited from earlier work
[9] = ITT population, arm A (n = 40) / arm B (n = 38; navitoclax 12 weeks)
[10] = patients with del(17p), arm A (n = 11) / arm B (n = 12; navitoclax 12 weeks)

With rituximab the “Effect of navitoclax on the PK of rituximab” value [1] was “does not affect the PK of rituximab”, the “Week 8 rituximab concentration, post-infusion” value [1] was 576 ± 264 (n = 33) μg/mL and the “Week 8 rituximab concentration, pre-infusion” value [1] was 296 ± 175 (n = 33) μg/mL. The Anemia/worsening of anemia [2] was 2 (5) n (%), the “Any AEs” value [2] was 33 (87) n (%) and the “Any SAEs” value [2] was 5 (13) n (%). The Asthenia [2] was 0 (0) n (%), the Chills [2] was 0 (0) n (%) and the Diarrhea [2] was 0 (0) n (%). The “GI and abdominal pain” value [2] was 0 (0) n (%), the “Grade 5 AEs” value [2] was 3% and the Hyperbilirubinemia [2] was 0 (0) n (%). For the same compound, the Leukopenia [2] was 1 (3) n (%), the Liver enzyme increase [2] was 0 (0) n (%) and the Neutropenia [2] was 3 (8) n (%). For the same compound, the “Patients who withdrew from study due to AEs” value [2] was 0 [0%] n [%], the Respiratory tract infection [2] was 3 (8) n (%) and the Thrombocytopenia [2] was 0 (0) n (%). For the same compound, the “Vascular hypertensive disorders (hypertension)” value [2] was 0 (0) n (%), the “Best response: Missing” value [3, 9] was 3 (8) n (%) and the “Complete response (CR)” value [3, 9] was 0 (0) n (%). For the same compound, the “Partial response (PR)” value [3, 9] was 14 (35) n (%), the Progressive disease [3, 9] was 2 (5) n (%) and the Stable disease [3, 9] was 21 (53) n (%). The “Overall response rate (complete [CR] and partial [PR]), investigator-assessed” value ([3]; arm A / arm B (navitoclax daily for 12 weeks)) was 35%, the “Best response: Missing” value [3, 10] was 0 (0) n (%) and the “Complete response (CR)” value [3, 10] was 0 (0) n (%). The “Partial response (PR)” value [3, 10] was 2 (18) n (%), the Progressive disease [3, 10] was 1 (9) n (%) and the Stable disease [3, 10] was 8 (73) n (%). The “Best response PR” value [4] was 6 (43%) n (%) and the “Best response SD or PD” value [4] was 8 (57%) n (%).

With CC1(C)CCC(c2ccc(Cl)cc2)=C(CN2CCN(c3ccc(C(=O)NS(=O)(=O)c4ccc(N[C@H](CCN5CCOCC5)CSc5ccccc5)c(S(=O)(=O)C(F)(F)F)c4)cc3)CC2)C1 [navitoclax] the “Time of maximum navitoclax concentration (Cmax) after oral administration” value [5] was “approximately 6 h”, the AUC ([5]; 100 mg) was 10500 ± 4100 ng·h/mL and the Cmax ([5]; 100 mg) was 2300 ± 900 ng/mL. For the same compound, the Tmax ([5]; 100 mg) was 6 h, the AUC ([5]; 250 mg) was 61200 ± 31200 ng·h/mL and the Cmax ([5]; 250 mg) was 3700 ± 2000 ng/mL. For the same compound, the Tmax ([5]; 250 mg) was 6.1 h, the “Discontinuation of navitoclax due to hyperbilirubinemia” value ([2]; human) was 1 n and the “Discontinuation of navitoclax due to neutropenia” value ([2]; human) was 1 n. The “Discontinuation of navitoclax due to pain” value ([2]; human) was 1 n, the “Discontinuation of navitoclax due to reaction to the infusion of rituximab” value ([2]; human) was 1 n and the “Discontinuation of navitoclax due to serum sickness” value ([2]; human) was 1 n. For the same compound, the “Discontinuation of navitoclax due to thrombocytopenia” value ([2]; human) was 1 n, the “Patients who discontinued navitoclax due to an AE, total” value ([2]; human) was 12 patients and the “Incidence of SAEs compared to patients treated with rituximab alone” value [2] was “not increased”. The Reports of bleeding [2] was “a single AE of self-limited epistaxis” and the “Overall response rate (ORR)” value [6] was 35%.

For CC1(C)CCC(CN2CCN(c3ccc(C(=O)NS(=O)(=O)c4ccc(NCC5CCOCC5)c([N+](=O)[O-])c4)c(Oc4cnc5[nH]ccc5c4)c3)CC2)=C(c2ccc(Cl)cc2)C1 [ABT-199], the BCLXL inhibition [7] is listed as “effectively no BCLXL inhibition” and the “Affinity for BCL2” value [8] is listed as “very high affinity”.
